Active and inactive are the calls of the source. No cut-off for these calls is given here.
Experiments:
[1] = target: T1, Indoleamine 2,3-dioxygenase 1 (Homo sapiens, UniProt P14902); test: Inhibition of human IDO activity by spectrophotometry
Target sequence in this assay (P14902 whole entry): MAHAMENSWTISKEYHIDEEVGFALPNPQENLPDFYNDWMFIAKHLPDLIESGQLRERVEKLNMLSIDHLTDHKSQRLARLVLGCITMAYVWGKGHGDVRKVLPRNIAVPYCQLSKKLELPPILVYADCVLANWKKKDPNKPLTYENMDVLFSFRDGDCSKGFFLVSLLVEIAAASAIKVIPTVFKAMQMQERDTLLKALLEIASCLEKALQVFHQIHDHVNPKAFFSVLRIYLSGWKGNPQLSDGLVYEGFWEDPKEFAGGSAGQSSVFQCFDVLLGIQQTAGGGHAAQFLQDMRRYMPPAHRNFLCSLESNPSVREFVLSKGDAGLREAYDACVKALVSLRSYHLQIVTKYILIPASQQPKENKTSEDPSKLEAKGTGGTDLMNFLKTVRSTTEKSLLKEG

[2] = Cytotoxicity against mouse P815B cells at 20 uM by MTT assay; assay type: cell-based
Method in brief: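 MTT viability on the cells left in wells after the 20 μM overnight IDO assay in HBSS at 37 °C. Culture medium (Iscove, 10% FCS, amino acids) and MTT were added for 3–4 h at 37 °C. Formazan was dissolved in SDS/DMF overnight at 37 °C and read at 570/650 nm.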

[3] = target: T1, Indoleamine 2,3-dioxygenase 1; test: Inhibition of IDO
Target sequence in this assay (P14902 whole entry): as above

[4] = target: Indoleamine 2,3-dioxygenase 1 (Mus musculus) (UniProt P28776); test: Inhibition of mouse IDO expressed in mouse P815B cells assessed as tryptophan degradation at 20 uM; assay type: cell-based
Method in brief: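 2×10^5 cells per well incubated overnight at 37 °C in HBSS with 80 μM L-Trp and 20 μM compound. Supernatant was acetonitrile-precipitated and analysed by HPLC for Trp (280 nm) and kynurenine (360 nm). Percent inhibition of Trp degradation and kynurenine production was calculated relative to maximal activity.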

[5] = target: T1, Indoleamine 2,3-dioxygenase 1; test: Inhibition of human IDO activity at 100 uM by spectrophotometry
Method in brief: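 Recombinant N-His-tagged human IDO (Ala2–Gly403), expressed in E. coli BL21 AI and Ni-IMAC purified, 0.375 μg per well. Reaction in 50 mM phosphate pH 6.5 with 5 μM methylene blue, 40 mM ascorbate and 100 μM L-Trp, 60 min at room temperature. Stopped with 1 mM H2O2; change in OD320 read against a pre-enzyme baseline.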
Target sequence in this assay (P14902 whole entry, looked up): as the sequence (P14902 whole entry) above

Chain of Indoleamine 2,3-dioxygenase 1 (Mus musculus) (P28776 whole entry, looked up): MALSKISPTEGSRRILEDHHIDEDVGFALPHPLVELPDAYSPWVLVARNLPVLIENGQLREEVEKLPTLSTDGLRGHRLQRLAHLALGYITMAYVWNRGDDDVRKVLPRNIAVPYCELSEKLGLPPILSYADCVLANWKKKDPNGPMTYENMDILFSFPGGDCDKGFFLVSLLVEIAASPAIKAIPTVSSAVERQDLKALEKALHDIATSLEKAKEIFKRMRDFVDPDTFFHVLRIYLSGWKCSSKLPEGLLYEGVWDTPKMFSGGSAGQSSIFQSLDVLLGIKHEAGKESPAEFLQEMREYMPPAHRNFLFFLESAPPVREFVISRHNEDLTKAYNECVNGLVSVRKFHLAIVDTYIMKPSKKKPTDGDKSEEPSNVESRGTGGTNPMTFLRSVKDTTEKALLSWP

**Q.** For COc1cc(OC)c2cc(C(=O)Cc3cccnc3)[nH]c2c1, which IC50 ([1]; read-out: IC50) is on record?
**A.** Its IC50 is 45 µM.

**Q.** And the Activity [2]?
**A.** The Activity was “Toxic”.

**Q.** For c1ccc2c(c1)[nH]c1cnccc12 [NORHARMANE], which Ki [3] is on record?
**A.** The Ki was 120 µM.

**Q.** For O=C(Cc1cnccn1)c1cc2ccccc2[nH]1, which IC50 ([1]; read-out: IC50) is on record?
**A.** Its IC50 is 26.2 µM.

**Q.** And the inhibition [4]?
**A.** Its inhibition is “inactive”.

**Q.** With COc1cccc2[nH]c(C(=O)Cc3cccnc3)cc12 as the compound, how does the IC50 ([1]; read-out: IC50) read?
**A.** Its IC50 is 58 µM.

**Q.** What about the inhibition [4] of the same compound?
**A.** Its inhibition is “inactive”.

**Q.** Which results are given for O=C(Cc1cccnc1)c1cc2cc(Cl)ccc2[nH]1?
**A.** IC50 ([1]; read-out: IC50): 24.6 µM; inhibition [4]: 24%

**Q.** With O=C(Cc1cccnc1)c1cc2cc(Br)ccc2[nH]1 as the compound, how does the IC50 ([1]; read-out: IC50) read?
**A.** Its IC50 is 18 µM.

**Q.** And the inhibition [4]?
**A.** Its inhibition is “inactive”.

**Q.** Which IC50 [1] does the source give for OC(Cc1cccnc1)c1cc2ccccc2[nH]1 (stereo not given) here?
**A.** The IC50 was “Not Active”.

**Q.** And the inhibition [4]?
**A.** The inhibition was “inactive”.

**Q.** For O=C(Nc1cccnc1)c1cc2ccccc2[nH]1, which IC50 ([1]; read-out: IC50) is on record?
**A.** The IC50 was 94 µM.

**Q.** What about the inhibition [4] of the same compound?
**A.** Its inhibition is “inactive”.

**Q.** With O=C(Cc1ccccn1)c1cc2ccccc2[nH]1 as the compound, how does the IC50 ([1]; read-out: IC50) read?
**A.** The IC50 was 37 µM.

**Q.** And the inhibition [4]?
**A.** Its inhibition is 10%.

**Q.** Which results are given for O=C(Cc1cccnc1)c1cc2cc(OC(F)(F)F)ccc2[nH]1?
**A.** IC50 ([1]; read-out: IC50): 13.1 µM; inhibition [4]: 12%

**Q.** Which IC50 ([1]; read-out: IC50) does the source give for Cn1c(C(=O)Cc2cccnc2)cc2ccccc21 here?
**A.** Its IC50 is 34 µM.

**Q.** What about the inhibition [4] of the same compound?
**A.** Its inhibition is “inactive”.

**Q.** What does the source list for O=C(Cc1ccccc1)c1cc2ccccc2[nH]1?
**A.** IC50 ([1]; read-out: IC50): 29 µM; inhibition [4]: inactive

**Q.** Which IC50 ([1]; read-out: IC50) does the source give for O=C(Cc1cccnc1)c1cc2cc(O)ccc2[nH]1 here?
**A.** Its IC50 is 37 µM.

**Q.** What about the inhibition [4] of the same compound?
**A.** Its inhibition is “inactive”.

**Q.** With COc1ccc2[nH]c(C(=O)Cc3cccnc3)cc2c1OCc1ccccc1 as the compound, how does the IC50 [1] read?
**A.** Its IC50 is “Not Active”.

**Q.** What about the inhibition [4] of the same compound?
**A.** Its inhibition is “inactive”.

**Q.** Which results are given for O=C(Cc1cccnc1)c1cc2cc(F)ccc2[nH]1?
**A.** IC50 ([1]; read-out: IC50): 36 µM; inhibition [4]: 24%

**Q.** For O=C(Cc1cccnc1)c1cc2cc(-c3ccccc3)ccc2[nH]1, which IC50 ([1]; read-out: IC50) is on record?
**A.** Its IC50 is 96 µM.

**Q.** What about the inhibition [4] of the same compound?
**A.** Its inhibition is “inactive”.

**Q.** Which IC50 [1] does the source give for O=C(Cc1ccncc1)c1cc2ccccc2[nH]1 here?
**A.** Its IC50 is “Not Active”.

**Q.** What about the inhibition [4] of the same compound?
**A.** Its inhibition is “inactive”.

**Q.** What does the source list for COc1cccc2cc(C(=O)Cc3cccnc3)[nH]c12?
**A.** IC50 ([1]; read-out: IC50): 82 µM; inhibition [4]: 6%

**Q.** With O=C(Cc1cccnc1)c1cc2c(O)cccc2[nH]1 as the compound, how does the IC50 ([1]; read-out: IC50) read?
**A.** Its IC50 is 83 µM.

**Q.** And the inhibition [4]?
**A.** The inhibition was “inactive”.

**Q.** Which results are given for O=C(Cc1cccnc1)c1cc2c(Cl)cc(Cl)cc2[nH]1?
**A.** IC50 ([1]; read-out: IC50): 139 µM; inhibition [4]: inactive

**Q.** Which results are given for O=C(Cc1cccnc1)c1cc2ccc(F)cc2[nH]1?
**A.** IC50 ([1]; read-out: IC50): 43 µM; inhibition [4]: inactive

**Q.** Which IC50 [1] does the source give for O=C(Cc1cccnc1)c1[nH]c2ccccc2c1Br here?
**A.** The IC50 was “Not Active”.

**Q.** What about the inhibition [4] of the same compound?
**A.** Its inhibition is “inactive”.

**Q.** For O/N=C(/Cc1cccnc1)c1cc2ccccc2[nH]1, which inhibition [5] is on record?
**A.** Its inhibition is 19.4%.

**Q.** What about the inhibition [4] of the same compound?
**A.** The inhibition was 25%.

**Q.** For c1cncc(CCc2cc3ccccc3[nH]2)c1, which IC50 [1] is on record?
**A.** The IC50 was “Not Active”.

**Q.** What about the inhibition [4] of the same compound?
**A.** The inhibition was “inactive”.

**Q.** With COc1ccc2[nH]c(C(=O)Cc3cccnc3)cc2c1 as the compound, how does the IC50 ([1]; read-out: IC50) read?
**A.** The IC50 was 49 µM.

**Q.** With O=C(Cc1cccnc1)c1cc2c(F)cccc2[nH]1 as the compound, how does the IC50 ([1]; read-out: IC50) read?
**A.** The IC50 was 153 µM.

**Q.** What about the inhibition [4] of the same compound?
**A.** The inhibition was 12%.

**Q.** With CC(C(=O)c1cc2ccccc2[nH]1)c1cccnc1 (stereo not given) as the compound, how does the IC50 ([1]; read-out: IC50) read?
**A.** Its IC50 is 141 µM.

**Q.** What about the inhibition [4] of the same compound?
**A.** The inhibition was “inactive”.

**Q.** Which IC50 [1] does the source give for O=C(Cc1cccnc1)c1cc2cc([N+](=O)[O-])ccc2[nH]1 here?
**A.** The IC50 was “Not Active”.

**Q.** And the inhibition [4]?
**A.** Its inhibition is “inactive”.

**Q.** For O=C(Cc1cccnc1)c1cc2ccccc2[nH]1, which IC50 ([1]; read-out: IC50) is on record?
**A.** The IC50 was 65 µM.

**Q.** And the inhibition [4]?
**A.** The inhibition was 13%.

**Q.** Which IC50 ([1]; read-out: IC50) does the source give for Cc1ccc2[nH]c(C(=O)Cc3cccnc3)cc2c1 here?
**A.** The IC50 was 87 µM.

**Q.** And the inhibition [4]?
**A.** Its inhibition is 21%.

**Q.** Which results are given for COc1ccc2[nH]c(C(=O)Cc3cccnc3)cc2c1O?
**A.** IC50 ([1]; read-out: IC50): 63 µM; inhibition [4]: 11%

Reference: ChEMBL document CHEMBL1667850, “Indol-2-yl ethanones as novel indoleamine 2,3-dioxygenase (IDO) inhibitors” (Bioorg Med Chem, 2011)
